Data set [1] can be described thus: Drug uptake in C57BL/6N mouse whole blood at 3 mg/kg, po measured at 3 hrs. It counts as ADME, organism-based. As to conditions: read-out: Drug uptake. Put shortly:
(§1)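 Whole-blood compound exposure was measured 3 h after oral dosing (0.03-3 mg/kg) in HFD mice run through the OGTT dose titration. Unbound levels were derived using the plasma free fraction.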

For data set [2], the target named is Somatostatin receptor type 3 (Homo sapiens, UniProt P32745). Kind of data set: Antagonist activity at human SSTR3 expressed in CHO-K1 cell membranes. It counts as functional, cell-based. Put shortly:
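Counter-screen by filtration membrane binding: competitive displacement of radiolabeled SST-28 from cell membranes expressing human SSTR1, SSTR2, SSTR3 or SSTR4. The IC50 is the mean of at least duplicate experiments within a maximal threefold range.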

Data set [3] addresses T1, Prostaglandin D2 receptor (Homo sapiens, UniProt Q13258).
T1 sequence (Q13258 whole entry): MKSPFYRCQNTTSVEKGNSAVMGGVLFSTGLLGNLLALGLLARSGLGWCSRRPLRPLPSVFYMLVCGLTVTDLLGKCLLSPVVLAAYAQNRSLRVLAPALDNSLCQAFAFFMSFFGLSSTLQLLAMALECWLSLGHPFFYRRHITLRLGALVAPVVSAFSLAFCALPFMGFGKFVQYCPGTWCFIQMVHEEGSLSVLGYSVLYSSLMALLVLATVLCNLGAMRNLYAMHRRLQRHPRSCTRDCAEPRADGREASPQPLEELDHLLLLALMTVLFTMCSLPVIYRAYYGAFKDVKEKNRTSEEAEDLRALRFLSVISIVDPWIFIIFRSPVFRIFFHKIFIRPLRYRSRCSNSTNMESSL
Put plainly: Inhibition of prostanoid DP receptor (unknown origin).

Data set [4] in a line: Volume of distribution in rhesus monkey at […], iv or 1 mg/kg, po. Type of data set: ADME, organism-based, Macaca mulatta. To be noted: in vivo.
Data set [5] in a line: Half life in rat at 1 mg/kg, iv or 2 mg/kg, po. Type of data set: ADME, organism-based. To be noted: in vivo. In outline: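 Rat pharmacokinetics after separate intravenous (1 mg/kg) and oral (2 mg/kg) dosing. Clearance is reported in mL/kg/min and half-life in hours. Oral bioavailability is given as F (%).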
Data set [6] in a line: Half life in dog at […], iv or 1 mg/kg, po. It counts as ADME, organism-based, Canis lupus familiaris. As to conditions: in vivo.
A short description of data set [7]: Half life in rhesus monkey at […], iv or 1 mg/kg, po. Type of data set: ADME, organism-based, Macaca mulatta. To be noted: in vivo.
Data set [8] in a line: Oral bioavailability in rhesus monkey at 1 mg/kg. Type of data set: ADME, organism-based, Macaca mulatta. As to conditions: in vivo.
Data set [9] can be described thus: Fraction unbound in human plasma at 0.1 uM using [3H]-labeled compound. Type of data set: ADME, cell-free.
Another data set addresses Cytochrome P450 2C9 (Homo sapiens, UniProt P11712). Kind of data set: Inhibition of human CYP2C9. It counts as ADME.
Data set [10] deals with T2, Nuclear receptor subfamily 1 group I member 2 (Homo sapiens, UniProt O75469).
T2 sequence (O75469 whole entry): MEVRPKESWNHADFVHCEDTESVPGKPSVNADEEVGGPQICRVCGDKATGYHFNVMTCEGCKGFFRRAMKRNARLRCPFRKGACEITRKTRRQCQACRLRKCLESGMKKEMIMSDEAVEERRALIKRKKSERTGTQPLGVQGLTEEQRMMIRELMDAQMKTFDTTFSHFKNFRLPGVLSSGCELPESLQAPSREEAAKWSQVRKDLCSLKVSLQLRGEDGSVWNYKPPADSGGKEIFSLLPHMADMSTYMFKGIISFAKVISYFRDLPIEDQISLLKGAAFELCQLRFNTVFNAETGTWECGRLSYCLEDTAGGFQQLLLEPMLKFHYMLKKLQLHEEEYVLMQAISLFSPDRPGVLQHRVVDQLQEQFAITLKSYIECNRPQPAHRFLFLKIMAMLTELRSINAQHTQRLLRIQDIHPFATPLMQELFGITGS
Put plainly: Activation of human PXR. Type of data set: ADME.

In a further data set the test system is Pancreatic islet. Kind of data set: Induction of glucose-dependent insulin secretion in human pancreatic islets at 0.5 to 5 uM preincubated for 30 mins with 16 mM glucose followed by compound addition measured after 60 mins by ELISA. Type of data set: functional, cell-based. In outline: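 Isolated pancreatic islets from non-diabetic human donors were incubated with compound at 0.5 or 5 µM in 2 mM (G2) or 16 mM (G16) glucose. Insulin secretion was measured against a DMSO control, with P<0.05 significance.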
A general note: ELISA stands for enzyme-linked immunosorbent assay.

Data set [11] deals with Mus musculus. Put plainly: Antidiabetic activity in HFD fed C57BL/6N mouse assessed as decrease in blood glucose AUC at 0.3 mg/kg administered as single oral dose pretreated for 60 mins followed by glucose challenge measured after 120 mins by OGTT. More on the design: scale not given: the % may be the effect or the level left. Type of data set: functional. In outline:
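Oral dose titration (0.03-3 mg/kg) in HFD-fed mice, n=8. Dosing was followed by an oral glucose tolerance test. Net blood glucose AUC was expressed as % reduction versus vehicle, with P values versus vehicle.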

Data set [12] deals with Mus musculus. Put plainly: Antidiabetic activity in HFD fed C57BL/6N mouse assessed as decrease in blood glucose AUC administered as single oral dose pretreated for 60 mins followed by glucose challenge measured after 120 mins by OGTT. To be noted: read-out: MED.
Data set [13] can be described thus: Drug uptake in C57BL/6N mouse whole blood at 0.3 mg/kg, po measured at 3 hrs. It counts as ADME, organism-based. To be noted: read-out: Drug uptake. Put shortly: as §1
The nature of data set [14]: Drug uptake in C57BL/6N mouse whole blood at 0.1 mg/kg, po measured at 3 hrs. Type of data set: ADME, organism-based. As to conditions: read-out: Drug uptake. In outline: as §1
Data set [15] is described as follows: Drug uptake in C57BL/6N mouse whole blood at 0.03 mg/kg, po measured at 3 hrs. Type of data set: ADME, organism-based. As to conditions: read-out: Drug uptake. Put shortly: as §1
Data set [16] can be described thus: Unbound plasma concentration in C57BL/6N mouse plasma at 0.3 mg/kg, po measured at 3 hrs. It counts as ADME, organism-based. As to conditions: in vivo.
A short description of data set [17]: Unbound plasma concentration in C57BL/6N mouse plasma at 0.1 mg/kg, po measured at 3 hrs. Type of data set: ADME, organism-based. To be noted: in vivo.
Data set [18] in a line: Unbound plasma concentration in C57BL/6N mouse plasma at 0.03 mg/kg, po measured at 3 hrs. Type of data set: ADME, organism-based. As to conditions: in vivo.
The subject of data set [19] is Mus musculus. Kind of data set: Induction of hypoglycemia in C57BL/6N mouse assessed as decrease in basal blood glucose levels at 3 to 30 mg/kg, po measured over 5 hrs. Type of data set: organism-based. To be noted: in vivo.
Data set [20] concerns Mus musculus. Kind of data set: Antidiabetic activity in HFD fed C57BL/6N mouse assessed as increase in plasma insulin levels at 10 mg/kg, po cotreated with DPP4 inhibitor des-fluoro sitagliptin pretreated with compound for 60 mins followed by glucose challenge measured after 120 mins by OGTT. It counts as functional, organism-based.

The source of these data is ChEMBL document CHEMBL4266056, “Discovery and Pharmacology of a Novel Somatostatin Subtype 5 (SSTR5) Antagonist: Synergy with DPP-4 Inhibition” (ACS Med Chem Lett, 2018).

The source made the active and inactive calls. No cut-off for these calls is given here.

Chain of Cytochrome P450 2C9 (P11712 whole entry): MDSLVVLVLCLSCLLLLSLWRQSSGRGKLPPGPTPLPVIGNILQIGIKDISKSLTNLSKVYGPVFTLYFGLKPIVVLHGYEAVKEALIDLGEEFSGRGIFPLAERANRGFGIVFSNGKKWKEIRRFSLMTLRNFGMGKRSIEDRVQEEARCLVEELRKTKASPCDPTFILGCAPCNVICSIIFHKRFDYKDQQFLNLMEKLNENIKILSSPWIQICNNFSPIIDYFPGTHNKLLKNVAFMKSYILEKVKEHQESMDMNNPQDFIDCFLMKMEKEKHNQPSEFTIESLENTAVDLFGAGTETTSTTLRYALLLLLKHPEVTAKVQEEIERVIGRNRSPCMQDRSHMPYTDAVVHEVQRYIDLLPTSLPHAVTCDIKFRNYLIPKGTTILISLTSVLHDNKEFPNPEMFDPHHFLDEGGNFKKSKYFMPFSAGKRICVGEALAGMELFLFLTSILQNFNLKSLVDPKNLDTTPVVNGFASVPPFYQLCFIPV
Chain of Somatostatin receptor type 3 (P32745 whole entry): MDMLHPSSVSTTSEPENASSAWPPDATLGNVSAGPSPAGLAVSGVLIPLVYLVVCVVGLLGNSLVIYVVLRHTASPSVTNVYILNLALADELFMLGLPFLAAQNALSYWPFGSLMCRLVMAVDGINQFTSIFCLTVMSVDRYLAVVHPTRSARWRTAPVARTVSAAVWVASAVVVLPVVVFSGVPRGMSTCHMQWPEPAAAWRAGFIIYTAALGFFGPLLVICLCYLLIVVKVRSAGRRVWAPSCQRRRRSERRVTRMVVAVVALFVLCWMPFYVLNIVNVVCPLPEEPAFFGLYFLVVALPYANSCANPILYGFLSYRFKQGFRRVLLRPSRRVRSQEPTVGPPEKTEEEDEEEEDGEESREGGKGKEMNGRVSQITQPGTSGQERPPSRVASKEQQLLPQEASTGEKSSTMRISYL

As for `CCOc1cc(CN2CCC3(CC2)CC(=O)N(c2ccc(C(=O)O)cc2)C3)cc(OCC)c1-c1ccc(F)cc1.O=C(O)C(F)(F)F`, the concentration at 3 h in [1] was found to be 351 nM; in data set [13], 34 nM; in data set [14], 11 nM; in data set [15], 4 nM. The IC50 (commonly the concentration needed to halve the response being measured) was greater than 10 µM in data set [2], 3 µM in [3] and greater than 50 µM against Cytochrome P450 2C9. The compound further yielded a Vd in [4] of 1.39 L/kg. Further, the half-life (as a rule, how long it takes for the measured level to halve) was 1.9 h in data set [5], 16.5 h in data set [6] and 2 h in data set [7]. Further, the bioavailability (usually dose-corrected exposure relative to a reference, in per cent) in data set [8] came to 40%. In addition, the Fu in [9] was 2.2%. Also, the Activity result was “Not Active” in [10], 59% in the data set with Mus musculus [11] and “Non-Toxic” in the data set with Mus musculus [19]. The outcome with Pancreatic islet and in the data set on Mus musculus [20] was Active. In the data set on Mus musculus [12], the minimal effective dose turned out to be 0.1 mg/kg. Besides, the “Cp(f)” value in data set [16] is reported as 1.6 nM; in [17], 0.5 nM; in data set [18] it was 0.2 nM.
